From ChEMBL document CHEMBL1141109, “Synthesis of an estrogen receptor beta-selective radioligand: 5-[18F]fluoro-(2R,3S)-2,3-bis(4-hydroxyphenyl)pentanenitrile and comparison of in vivo distribution with 16alpha-[18F]fluoro-17beta-estradiol” (J Med Chem, 2005)
One block for each molecule: values may come before it.

How the values were obtained:
[1] = Biodistribution of [18F]-FEDPN in rat muscle after 1 hr block when given in tail vein; (n=5); assay type: ADME, organism-based, Muscle tissue; conditions: in vivo, iv
How it was run: (§1)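 Immature female Sprague–Dawley rats (<25 days old) anesthetized with isoflurane/O2. Given 20 µCi tracer by tail vein in 150 µL of 20% ethanol/saline. […] Killed at 30 min, 1 h or 2 h. Blood and organs blotted, weighed and gamma-counted against a standard dilution of the injectate. Reported as %ID/g ± SD, n=5.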

[2] = Biodistribution of [18F]FEDPN in alpha estrogen receptor knock out mouse lung after 1 h; (n=3); assay type: ADME, organism-based; conditions: in vivo
How it was run: (§2)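 αERKO and βERKO mice, staged by daily vaginal smears and kept on estrogen-free chow, were studied in a nonestrous stage. Each mouse received 11 μCi of tracer in 130 μL of 10% ethanol/saline. Mice were killed at 30 min, 1 h or 2 h (n = 3 each). Organs were removed, blotted, weighed and gamma-counted against an injectate standard. Uptake is given as %ID/g ± SD.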

[3] = Biodistribution of [18F]FEDPN in rat liver after 30 min when given in tail vein; (n=5); assay type: ADME, organism-based; conditions: in vivo, iv, 0.5 h
How it was run: (§3)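 Immature female Sprague–Dawley rats (<25 days old) under isoflurane/O2 got 20 µCi tracer in 150 µL 20% ethanol/saline by tail vein. […] Rats were killed at 30 min, 1 h or 2 h. Organs were blotted, weighed and gamma-counted against an injectate standard. Data are %ID/g ± SD, five rats per point.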

[4] = Biodistribution of [18F]FEDPN in beta estrogen receptor knock out mouse thymus after 1 h; (n=3); assay type: ADME, organism-based; conditions: in vivo; how it was run: as §2
[5] = Biodistribution of [18F]FEDPN in alpha estrogen receptor knock out mouse thymus after 1 h; (n=3); assay type: ADME, organism-based; conditions: in vivo; how it was run: as §2
[6] = Biodistribution of [18F]FEDPN in rat thymus after 1 h block when given in tail vein; (n=5); assay type: ADME, organism-based; conditions: in vivo, iv; how it was run: as §3
[7] = Biodistribution of [18F]FEDPN in beta estrogen receptor knock out mouse spleen after 30 min; (n=3); assay type: ADME, organism-based; conditions: in vivo, 0.5 h; how it was run: as §2
[8] = Biodistribution of [18F]-FEDPN in rat blood after 1 hr block when given in tail vein; (n=5); assay type: ADME, organism-based; conditions: in vivo, iv; how it was run: as §1
[9] = Biodistribution of [18F]FEDPN in beta estrogen receptor knock out mouse uterus after 2 h; (n=3); assay type: ADME, organism-based; conditions: in vivo
How it was run: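 αERKO and βERKO mice were fed estrogen-free chow and staged by daily vaginal smears. Mice in a nonestrous stage each received 11 µCi tracer in 130 µL 10% ethanol/saline. Organs were taken at 30 min, 1 h or 2 h and gamma-counted. Uptake is expressed as %ID/g ± SD, three animals per point.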

[10] = Biodistribution of [18F]-FEDPN in rat muscle after 2 hr when given in tail vein; (n=5); assay type: ADME, organism-based, Muscle tissue; conditions: in vivo, iv; how it was run: as §1
[11] = Biodistribution of [18F]FEDPN in beta estrogen receptor knock out mouse lung after 1 h; (n=3); assay type: ADME, organism-based; conditions: in vivo; how it was run: as §2
[12] = Biodistribution of [18F]FEDPN in rat ovaries after 2 h when given in tail vein; (n=5); assay type: ADME, organism-based, Female gonad; conditions: in vivo, iv; how it was run: as §3
[13] = Biodistribution of [18F]FEDPN in alpha estrogen receptor knock out mouse fat after 1 h; (n=3); assay type: ADME, organism-based, Adipose tissue; conditions: in vivo
How it was run: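 ERKO female mice (αERKO or βERKO), rested 48 h after shipping, placed on estrogen-free chow, and staged by daily vaginal smears. Injected in a nonestrous stage with 11 µCi [18F]FEDPN in 130 µL of 10% ethanol/saline. Killed at 30 min, 1 h or 2 h. Organs counted and reported as %ID/g ± SD, three animals per point.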

[14] = Biodistribution of [18F]FEDPN in beta estrogen receptor knock out mouse bone after 30 min; (n=3); assay type: ADME, organism-based, Bone element; conditions: in vivo, 0.5 h; how it was run: as §2
[15] = Biodistribution of [18F]FEDPN in rat heart after 30 min when given in tail vein; (n=5); assay type: ADME, organism-based; conditions: in vivo, iv, 0.5 h; how it was run: as §3
[16] = Biodistribution of [18F]-FEDPN in rat lung after 1 hr block when given in tail vein; (n=5); assay type: ADME, organism-based; conditions: in vivo, iv; how it was run: as §1
[17] = Biodistribution of [18F]-FEDPN in rat spleen after 1 hr block when given in tail vein; (n=5); assay type: ADME, organism-based; conditions: in vivo, iv; how it was run: as §1
[18] = Biodistribution of [18F]FEDPN in beta estrogen receptor knock out mouse ovaries after 1 h; (n=3); assay type: ADME, organism-based, Female gonad; conditions: in vivo; how it was run: as §2
[19] = Biodistribution of [18F]FES in beta estrogen receptor knock out mouse ovaries after 30 min(n=2); mice in nonestrus stage; assay type: ADME, organism-based, Female gonad; conditions: in vivo, 0.5 h
[20] = Biodistribution of [18F]FES in beta estrogen receptor knock out mouse ovaries after 2 h; (n=3); assay type: ADME, organism-based, Female gonad; conditions: in vivo
[21] = Biodistribution of [18F]FES in alpha estrogen receptor knock out mouse ovaries after 30 min; (n=3); assay type: ADME, organism-based, Female gonad; conditions: in vivo, 0.5 h
[22] = Biodistribution of [18F]FES in alpha estrogen receptor knock out mouse spleen after 30 min; (n=3); assay type: ADME, organism-based; conditions: in vivo, 0.5 h
[23] = Biodistribution of [18F]-FES in beta estrogen receptor knock out mouse heart after 30 min; (n=3); assay type: ADME, organism-based; conditions: in vivo, 0.5 h
How it was run: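 Female βERKO mice in estrus were used because repeated swabbing had induced pseudopregnancy. They were fed estrogen-free chow. Each received 13 µCi [18F]FES in 100 µL 10% ethanol/saline and was sacrificed at 30 min, 1 h or 2 h (n = 3 each). Tissue uptake is given as %ID/g ± SD.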

[24] = Biodistribution of [18F]FES in beta estrogen receptor knock out mouse kidney after 30 min(n=2); mice in nonestrus stage; assay type: ADME, organism-based; conditions: in vivo, 0.5 h
[25] = Biodistribution of [18F]FES in alpha estrogen receptor knock out mouse lung after 2 h; (n=3); assay type: ADME, organism-based; conditions: in vivo
How it was run: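 Female αERKO mice were rested 48 h after shipping and fed estrogen-free chow. They were staged by daily vaginal smears and studied in diestrus. Each received 13 µCi [18F]FES in 100 µL 10% ethanol/saline and was sacrificed at 30 min, 1 h or 2 h (n = 3 per time). Tissue uptake is given as %ID/g ± SD.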

[26] = Biodistribution of [18F]-FES in alpha estrogen receptor knock out mouse brain after 2 h; (n=3); assay type: ADME, organism-based; conditions: in vivo
How it was run: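 αERKO mice staged in diestrus by vaginal smear after rest on estrogen-free chow. Injected with 13 µCi [18F]FES in 100 µL of 10% ethanol/saline and killed at 30 min, 1 h or 2 h (n=3 each). Tissues weighed and gamma-counted, reported as %ID/g ± SD.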

[27] = Biodistribution of [18F]FES in beta estrogen receptor knock out mouse brain after 30 min(n=2); mice in nonestrus stage; assay type: ADME, organism-based; conditions: in vivo, 0.5 h
[28] = Biodistribution of [18F]FES in beta estrogen receptor knock out mouse liver after 2 h; (n=3); assay type: ADME, organism-based; conditions: in vivo
[29] = Biodistribution of [18F]FES in beta estrogen receptor knock out mouse spleen after 30 min(n=2); mice in nonestrus stage; assay type: ADME, organism-based; conditions: in vivo, 0.5 h
[30] = Biodistribution of [18F]FES in beta estrogen receptor knock out mouse liver after 30 min(n=2); mice in nonestrus stage; assay type: ADME, organism-based; conditions: in vivo, 0.5 h
[31] = Biodistribution of [18F]FES in beta estrogen receptor knock out mouse liver after 30 min; (n=3); assay type: ADME, organism-based; conditions: in vivo, 0.5 h
[32] = Biodistribution of [18F]FES in beta estrogen receptor knock out mouse fat after 30 min(n=2); mice in nonestrus stage; assay type: ADME, organism-based, Adipose tissue; conditions: in vivo, 0.5 h
[33] = Biodistribution of [18F]FES in beta estrogen receptor knock out mouse brain after 1 h; (n=3); assay type: ADME, organism-based; conditions: in vivo
[34] = Biodistribution of [18F]FES in beta estrogen receptor knock out mouse lung after 30 min(n=2); mice in nonestrus stage; assay type: ADME, organism-based; conditions: in vivo, 0.5 h

Biodistribution [1]: 0.2 %ID/g | Biodistribution [2]: 2.04 %ID/g | Biodistribution [3]: 1.42 %ID/g | Biodistribution [4]: 0.25 %ID/g | Biodistribution [5]: 0.68 %ID/g | Biodistribution [6]: 0.16 %ID/g | Biodistribution [7]: 0.87 %ID/g | Biodistribution [8]: 0.3 %ID/g | Biodistribution [9]: 0.31 %ID/g | Biodistribution [10]: 0.09 %ID/g | Biodistribution [11]: 1.71 %ID/g | Biodistribution [12]: 0.21 %ID/g | Biodistribution [13]: 0.27 %ID/g | Biodistribution [14]: 3.35 %ID/g | Biodistribution [15]: 0.49 %ID/g | Biodistribution [16]: 0.27 %ID/g | Biodistribution [17]: 0.1 %ID/g | Biodistribution [18]: 0.41 %ID/g
SMILES: N#C[C@H](c1ccc(O)cc1)[C@@H](CCF)c1ccc(O)cc1

Biodistribution [19]: 6.6 %ID/g | Biodistribution [20]: 3.4 %ID/g | Biodistribution [21]: 2.52 %ID/g | Biodistribution [22]: 0.59 %ID/g | Biodistribution [23]: 1.04 %ID/g | Biodistribution [24]: 4.44 %ID/g | Biodistribution [25]: 0.17 %ID/g | Biodistribution [26]: 0.03 %ID/g | Biodistribution [27]: 0.81 %ID/g | Biodistribution [28]: 4.54 %ID/g | Biodistribution [29]: 1.29 %ID/g | Biodistribution [30]: 7.91 %ID/g | Biodistribution [31]: 9.45 %ID/g | Biodistribution [32]: 2.31 %ID/g | Biodistribution [33]: 0.35 %ID/g | Biodistribution [34]: 3.57 %ID/g
SMILES: C[C@]12CC[C@@H]3c4ccc(O)cc4CC[C@H]3[C@@H]1C[C@@H](F)[C@@H]2O [FLUOROESTRADIOL]
